Experiments:
[1] = Inhibitory concentration against thrombin (FIIa); n=2
[2] = Inhibitory concentration against coagulation factor X; n=2
[3] = Number of mouse death after 10 mg/kg compound intra venous administration; n=3; type: ADME, organism-based; design: dose 10 mg/kg; settings: in vivo, iv
Summary of the method: (§1)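 Result recorded as the number of deaths over the number of animals tested.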

[4] = Number of mouse death after 10 mg/kg compound intravenous administration; n=3; type: ADME, organism-based; design: dose 10 mg/kg, route intravenous; settings: in vivo; summary of the method: as §1
[5] = Mean inhibitory concentration against thrombin; n=3
Summary of the method: (§2)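 Ki against each protease (factor Xa, thrombin, plasmin, trypsin), obtained from Dixon plots built at two substrate concentrations; mean of n = 3.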

Plasminogen = Plasminogen (Homo sapiens, UniProt P00747); assay: Mean inhibitory concentration against plasmin; n=3; summary of the method: as §2
Sequence of Plasminogen (P00747 97-580 limits assumed): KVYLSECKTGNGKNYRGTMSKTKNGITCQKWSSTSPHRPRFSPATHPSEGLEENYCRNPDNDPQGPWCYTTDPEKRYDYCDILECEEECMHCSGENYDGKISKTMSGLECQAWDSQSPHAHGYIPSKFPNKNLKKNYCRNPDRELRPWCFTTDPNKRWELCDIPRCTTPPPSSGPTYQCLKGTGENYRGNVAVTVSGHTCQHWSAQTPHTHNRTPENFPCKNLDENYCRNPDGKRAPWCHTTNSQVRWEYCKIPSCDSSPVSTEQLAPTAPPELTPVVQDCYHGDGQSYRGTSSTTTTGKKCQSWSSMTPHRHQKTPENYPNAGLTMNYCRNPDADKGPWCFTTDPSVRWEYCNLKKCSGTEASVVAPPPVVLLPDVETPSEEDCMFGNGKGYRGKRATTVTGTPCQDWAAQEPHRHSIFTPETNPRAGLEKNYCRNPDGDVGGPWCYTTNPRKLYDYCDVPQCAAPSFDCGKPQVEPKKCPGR
Sequence of Plasminogen (P00747 581-810 limits assumed): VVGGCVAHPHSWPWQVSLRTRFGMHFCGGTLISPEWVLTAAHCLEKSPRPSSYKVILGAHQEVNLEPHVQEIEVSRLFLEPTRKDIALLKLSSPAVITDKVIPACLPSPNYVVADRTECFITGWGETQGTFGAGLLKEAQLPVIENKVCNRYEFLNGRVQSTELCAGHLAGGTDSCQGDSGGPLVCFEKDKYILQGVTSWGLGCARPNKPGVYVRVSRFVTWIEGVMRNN

[6] = Mean inhibitory concentration against trypsin; n=3; summary of the method: as §2
[7] = Maximum concentration in monkey plasma after 10 mg/kg oral administration at 120 min; type: ADME, organism-based; design: dose 10 mg/kg, route oral; settings: cercopithecidae
[8] = Mean inhibitory concentration against coagulation factor X; n=3; summary of the method: as §2
[9] = Number of mouse death after 10 mg/kg compound intravenous administration; NT= not tested; type: ADME, organism-based; design: dose 10 mg/kg, route intravenous; settings: in vivo; summary of the method: as §1
[10] = target: Coagulation factor X (Homo sapiens) (UniProt P00742); settings: Plasma, at 10 mg/kg
Sequence of Coagulation factor X (Homo sapiens) (P00742 41-179 limits assumed): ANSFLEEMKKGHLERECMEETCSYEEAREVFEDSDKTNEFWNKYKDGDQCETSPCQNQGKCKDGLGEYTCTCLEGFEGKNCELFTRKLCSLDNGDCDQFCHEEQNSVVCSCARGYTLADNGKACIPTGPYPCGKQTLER
Sequence of Coagulation factor X (Homo sapiens) (P00742 235-488 limits assumed): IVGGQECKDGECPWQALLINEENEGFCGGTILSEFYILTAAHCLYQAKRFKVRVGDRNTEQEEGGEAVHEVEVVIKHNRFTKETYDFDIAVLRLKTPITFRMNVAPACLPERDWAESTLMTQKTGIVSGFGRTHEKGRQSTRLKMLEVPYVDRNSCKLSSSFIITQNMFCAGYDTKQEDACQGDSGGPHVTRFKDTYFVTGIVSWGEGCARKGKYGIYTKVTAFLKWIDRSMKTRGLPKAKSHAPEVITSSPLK

SMILES | IC50 [1] [nM] | IC50 [2] [nM] | Mortality [4] | also measured
N=C(N)N1CCc2ccc(OCC3CCNCC3)cc2C1 | > 10000 | 3000 |  | 
CCOC(=O)C1(COc2ccc3c(c2)CN(C(=N)N)CC3)CCN(c2ccncc2)CC1.Cl.Cl | > 10000 | 80 |  | Mortality [3]: 3
CC(=N)N1CCC(COc2ccc3c(c2)CN(C(=N)N)CC3)CC1.Cl.Cl | > 10000 | 500 | 3 | 
CC(=N)N1CCC(Oc2ccc(C(Cc3ccc4cc[n+](C(=N)N)cc4c3)C(=O)O)cc2)C1 (stereo not drawn) |  |  |  | Ki [5]: > 100000 nM; Ki (Plasminogen): 23000 nM; Ki [6]: 620 nM
Cl.Cl.N=C(N)N1CCc2ccc(OCC3CCN(c4ccncc4)CC3)cc2C1 | > 10000 | 60 | 3 | 
Cl.Cl.N=C(N)N1CCc2ccc(OCC3CCN(c4ccncc4CCC(=O)O)CC3)cc2C1 | > 10000 | 200 |  | Mortality [3]: 0
N=C(N)N1CCc2ccc(OCC3CCN(Cc4ccccn4)CC3)cc2C1 | > 10000 | 1000 |  | 
Cl.Cl.N=C(N)N1CCc2ccc(OCC3CCN(c4ccncc4C(=O)O)CC3)cc2C1 | > 10000 | 2000 | 0 | 
N=C(N)N1CCc2ccc(OCC3(C(=O)O)CCN(c4ccncc4)CC3)cc2C1.O=S(O)O |  |  |  | Cmax [7]: 391 ng/mL; Ki [5]: > 100000 nM; Ki (Plasminogen): 78200 nM; Ki [8]: 19 nM; Ki [6]: 13600 nM
Cl.Cl.Cl.N=C(N)N1CCc2ccc(OCC3CCN(Cc4ccncc4)CC3)cc2C1 | > 10000 | 800 |  | Mortality [9]: 3
Cl.Cl.N=C(N)N1CCc2ccc(OCC3(C(=O)O)CCN(c4ccncc4)CC3)cc2C1 | > 10000 |  |  | Mortality [3]: 0
Cl.Cl.N=C(N)N1CCc2ccc(OCC3(C(=O)O)CCN(c4ccncn4)CC3)cc2C1 | > 10000 | 100 |  | Mortality [3]: 0
N=C(N)N1CCc2ccc(OCC3(C(=O)O)CCN(c4ccncc4)CC3)cc2C1 |  |  |  | inhibition [10]: 41%
Cl.Cl.N=C(N)N1CCc2ccc(OCC3CCN(c4ccnc5ccccc45)CC3)cc2C1 | > 10000 | 400 | 3 | 
CCOC(=O)CCc1cnccc1N1CCC(COc2ccc3c(c2)CN(C(=N)N)CC3)CC1.Cl.Cl | > 10000 | 200 | 3 | 
Cc1cc(N2CCC(COc3ccc4c(c3)CN(C(=N)N)CC4)(C(=O)O)CC2)ccn1.Cl.Cl | > 10000 | 200 |  | Mortality [3]: 0
COC(=O)c1cnccc1N1CCC(COc2ccc3c(c2)CN(C(=N)N)CC3)CC1.Cl.Cl | > 10000 | 200 | 3 | 

— ChEMBL document CHEMBL1145217, “Discovery of novel tetrahydroisoquinoline derivatives as potent and selective factor Xa inhibitors” (Bioorg Med Chem Lett, 2005)
